The values below come from ChEMBL document CHEMBL5029154, “Design, Synthesis, and Biological Evaluation of Organic Nitrite (NO2-) Donors as Potential Anticerebral Ischemia Agents” (J Med Chem, 2021).

The structures appear in SMILES notation. Activity calls are given as the source filed them.

The subject of series [1] is Cortical neurone. As to the kind of experiment: Induction of Nrf2 protein level in OGD/R-induced rat primary cortical neuron pretreated at 1.8 uM for 24 hrs followed by subjected to OGD for 2 hrs measured after 24 hrs under normoxic condition by Western blot analysis. Format: functional, tissue-based. Summed up:
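Primary rat cortical neurons were pretreated with 1.8 μM compound for 24 h, given 2 h OGD, then 24 h normoxic culture. Nrf2, HO-1 and NQO1 mRNA were measured by RT-qPCR. Cytoplasmic and nuclear protein (30 μg/lane) were blotted for Nrf2, with lamin A and β-actin as references, and quantified by densitometry as the nuclear:cytoplasmic ratio. Three independent experiments, mean ± SD.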
(In western blotting, separated proteins are transferred to a membrane and probed.)

Series [2] can be described thus: Neuroprotective activity against in OGD/R-induced rat cortical neuron apoptosis assessed as necrotic cells pretreated at 1.8 uM for 24 hrs followed by subjected to OGD for 2 hrs measured after 24 hrs under normoxic condition by PI/FITC-H staining based flow cytometry (reference value: 3.68%). Format: functional, Cortical neurone. On the technique in general: In flow cytometry, cells or beads pass a laser one at a time.

In series [3] the test system is Rattus norvegicus. Put plainly: Angiogenic activity in middle cerebral artery occlusion-induced ischemia-reperfusion injury Sprague-Dawley rat model assessed as tube formation in cerebral ischemic penumbra at 95 to 9500 microg/kg, iv treated immediately reperfusion measured after 7 days by immunofluoresence assay. Format: functional, organism-based. The note with it: dose 95-9500 µg/kg, time 7.0 day. Summed up:
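After MCAO/reperfusion, SD rats (N = 5/group) were dosed iv immediately after reperfusion and then daily for 7 days, with or without PTIO. Paraffin brain sections (3 μm) were immunostained for CD31, Ki67 and Aurora B with DAPI. Vascular density was CD31⁺/DAPI⁺; proliferating endothelium was CD31⁺Ki67⁺/CD31⁺.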

Series [4] in a line: Stability of the compound in rat plasma assessed as half life at 200 uM measured after 24 hrs by HPLC analysis. The format is ADME, cell-free.
The test system of series [5] is Rattus norvegicus. Put plainly: Neuroprotective activity against middle cerebral artery occlusion-induced ischemia-reperfusion injury Sprague-Dawley rat model assessed as decrease in cerebral infarct volume at 95 to 9500 microg/kg, iv pretreated for 2 hrs followed by reperfusion measured after 24 hrs. The note with it: dose 95-9500 µg/kg. The format is functional, organism-based. Summed up:
(§1)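 Male SD rats (N = 8/group) were dosed iv at 95, 950 or 9500 μg/kg 2 h before 2 h MCAO (nylon suture, chloral hydrate anesthesia), then reperfused. Where used, PTIO 1 mg/kg iv was given 30 min before compound. At 24 h, blinded assessment covered Longa deficit score, TTC-stained 2 mm sections (infarct area/whole area), and edema by wet/dry weight.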

For series [6], the system named is Rattus norvegicus. Put plainly: Neuroprotective activity against middle cerebral artery occlusion-induced ischemia-reperfusion injury Sprague-Dawley rat model assessed as decrease in cerebral infarct volume at 950 microg/kg, iv pretreated for 2 hrs followed by reperfusion measured after 24 hrs in presence of PTIO. Format: functional, organism-based. The note with it: dose 950.0 µg/kg. Summed up:
as §1

For series [7], the system named is Rattus norvegicus. Put plainly: In vivo activation of Nrf2 middle cerebral artery occlusion-induced ischemia-reperfusion injury Sprague-Dawley rat model assessed as phosphorylation at 950 microg/kg, iv treated immediately reperfusion measured after 24 hrs. Format: functional, organism-based. Particulars: dose 950.0 µg/kg. Summed up:
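Paraffin sections (3 μm) from MCAO rats were immunostained with anti-phospho-Nrf2 (1:100) and DAB, then scored blinded by average optical density over five fields per sample.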

The subject of series [8] is Rattus norvegicus. Put plainly: Neuroprotective activity against middle cerebral artery occlusion-induced ischemia-reperfusion injury Sprague-Dawley rat model assessed as increase in CD31 expression in cerebral ischemic penumbra at 95 to 950 microg/kg, iv treated immediately reperfusion measured after 24 hrs in presence of PTIO by immunofluoresence assay. Format: functional, organism-based. Particulars: dose 95-950 µg/kg.

Series [9] can be described thus: GSH reactivity assessed as reaction rate measured at 4 equiv of GSH upto 24 hrs by HPLC analysis. Format: ADME.
Series [10] can be described thus: Neuroprotective activity against in OGD/R-induced rat cortical neuron apoptosis assessed as late apoptotic cells pretreated at 1.8 uM for 24 hrs followed by subjected to OGD for 2 hrs measured after 24 hrs under normoxic condition by PI/FITC-H staining based flow cytometry (reference value: 6.31%). Format: functional, Cortical neurone.

Consider `O=C(/C(=C/c1ccccc1)C[N+](=O)[O-])c1ccccc1`, for which the outcome in series [1], in [3], in series [5] and in [7] was Active. The figures for the Activity in series [2], in series [9] and in series [10] were 1.28%, 0.0299 h⁻¹ and 1.72%, respectively. For the same compound, the half-life (as a rule, the time needed for the level to fall by half in the phase considered) at 200 µM in series [4] was 5.3 h. The outcome in series [6] and in series [8] was inactive.
